Screens from PubChem BioAssay.
NALP3 yeast inh = inhibitors of NALP3 inflammasome in yeast. inhibition, % at 10 µM. Yeast reconstituted NLRP3/ASC/caspase-1, beta-gal luminescence, 24 h. AID 2825. actives 0.39% (n = 330,000);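 active = inhibition of 50% or more; inactive = inhibition below 50%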;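 also: plate controls were induced DMSO wells for no effect and uninduced yeast grown without galactose for full effect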
T cell HTS = T cell immune modulation candidate; 2C CD8+ T cell-vesicle binding, flow cytometry; stronger effect = lower value; response (vesicle binding), % at 7 µM; actives 0.068% (n = 330,000);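 active = response, share of CD8 T cells binding vesicles, and their 90th percentile fluorescence all below set limits, cut at about 80% in these data, passing the limit was not always enough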;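 also: values below 100% mean blocked vesicle binding to the CD8+ T cells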
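Assay system – 2C mouse CD8+ T cells · Also added – QL9-loaded Drosophila micro-vesicles · Timing – Cell–vesicle co-incubation 1.5 h at 37 °C, staining 20 min on ice · Signal – flow cytometry of vesicle-bound cells · Measure – percent CD8+ FL2 mean versus row control · Controls – Peptide-free naked vesicles (low) and QL9 vesicles with 0.7% DMSO vehicle (high)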
NALP1 yeast inh = inhibitors of NALP1 inflammasome in yeast; S. cerevisiae NALP1/ASC/caspase-1 growth, X-gal OD620, 72 h; inhibition, % at 10 µM; actives 0.61% (n = 280,000); in the data active = inhibition mostly above about 24%, no sharp cut-off; inactive = mostly below about 32%
Bfl-1 A1 inh = inhibitors of the anti-apoptotic protein A1, read as caspase activation | MEF A1-2A-BIM cells, Caspase-Glo 3/7 luminescence, 3 h; percent of clofoctol response, vehicle zero | caspase activation, % (test concentration not listed) | actives 0.066% (n = 330,000) | AID 2462;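 active = over half of replicate activation scores above 10%, or exactly half above 10 with the replicate mean above 10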
NALP3 confirm = NALP3 inhibition confirmation in yeast; shares compounds with NALP3 yeast inh; yeast expressing human NALP3, luminescence; inhibition, % at 10 µM; actives 81% (n = 1,300); AID 435006; in the data active = inhibition above about 48%
Casp1 ASC ctr = active in yeast caspase-1-ASC counter-screen for NALP3 inhibitors; shares compounds with NALP3 yeast inh; yeast expressing Caspase-1-ASC, luminescence counter screen; inhibition, % at 10 µM; actives 66% (n = 1,000); AID 488784
NALP3 yeast rt = confirmation retest of NALP3 inhibitors in yeast; actives 53% (n = 1,000); yeast expressing human NALP3, luminescence read-out; shares compounds with NALP3 yeast inh; inhibition, % at 10 µM; AID 488794
An asterisk follows results filed as active; ! = not confirmed by another sample. Sampled rows, rich in hits. Any-hit rate of the full collection: about 1%. Rule as the data show it, unless noted: active = inhibition above about 50%; inactive = the rest.

`CCN(CC)S(=O)(=O)c1ccc2nc(SC)sc2c1` gave NALP3 yeast inh 75.3*, T cell HTS 260.2, NALP1 yeast inh 16.6, Bfl-1 A1 inh 0.8, NALP3 confirm 81.6*, Casp1 ASC ctr 73.3* and NALP3 yeast rt 65.9*.
Screening CCOc1ccc(-n2c(=O)[nH]cc(C(=O)N3CCCc4ccccc43)c2=O)cc1 returned NALP3 yeast inh 4.0, T cell HTS 646.8, NALP1 yeast inh 15.9 and Bfl-1 A1 inh 0.5.
`CCCCN1C(=O)C(=O)N(CC(=O)c2cc(C)n(-c3cc(C)on3)c2C)C1=O` gave NALP3 yeast inh 9.5, T cell HTS 154.6 and Bfl-1 A1 inh -0.4.
Screening COc1ccc(-c2nc3ccccc3[nH]2)cc1 returned NALP3 yeast inh 55.1*, T cell HTS 687.4, NALP1 yeast inh 10.2, Bfl-1 A1 inh -8.3, NALP3 confirm 61.9*, Casp1 ASC ctr 57.4* and NALP3 yeast rt 66.1*.
CCCC[n+]1ccn(C2=C([O-])c3ccccc3C(=O)/C2=N\S(=O)(=O)c2ccccc2)c1 was read as NALP3 yeast inh -3.6, T cell HTS 386.9, NALP1 yeast inh 0.5 and Bfl-1 A1 inh -1.2.
Cc1[nH]c2ccccc2c1C(=O)/C=C\c1ccccc1Cl was read as NALP3 yeast inh 53.0*, T cell HTS 332.5, Bfl-1 A1 inh -0.2 and NALP3 confirm -20.0.
Screening Cc1ccc(C(=O)NC(=C(Cl)Cl)S(=O)(=O)c2ccc(Cl)cc2)cc1 returned NALP3 yeast inh 56.6*, T cell HTS 309.5, NALP1 yeast inh 13.1, Bfl-1 A1 inh -0.4, NALP3 confirm 41.2, Casp1 ASC ctr 33.0 and NALP3 yeast rt 40.5.
Screening Cc1ccc(NC(=O)C(c2ccccc2)c2ccccc2)c(O)c1 returned NALP3 yeast inh 4.2, T cell HTS 162.2, NALP1 yeast inh 21.4 and Bfl-1 A1 inh 0.0.
c1ccc(-c2ccc(-c3ccccn3)s2)nc1 was read as NALP3 yeast inh 52.4*, T cell HTS 203.1, NALP1 yeast inh 21.1, Bfl-1 A1 inh -8.4, NALP3 confirm 55.5*, Casp1 ASC ctr 49.7 and NALP3 yeast rt 24.2.
CCN1/C(=C/C=C/c2oc3ccc(-c4ccccc4)cc3[n+]2CC)Oc2ccc(-c3ccccc3)cc21 was read as NALP3 yeast inh 66.7*, T cell HTS inactive, NALP1 yeast inh 51.2*, Bfl-1 A1 inh -1.0, NALP3 confirm 67.7*, Casp1 ASC ctr 22.4 and NALP3 yeast rt 43.2.
`CCCN1CCN(S(=O)(=O)c2c(C)[nH]c(C)c2C(=O)N2CCCCC2)CC1` gave NALP3 yeast inh -5.6, T cell HTS 349.8, NALP1 yeast inh -8.1 and Bfl-1 A1 inh -0.3.
`O=C(Nc1ccccn1)C(=O)Nc1ccccn1` gave NALP3 yeast inh 12.1, T cell HTS 150.3, NALP1 yeast inh -3.2 and Bfl-1 A1 inh -6.2.
`CCN(CC)c1ccc2nc3ccc(N)cc3[n+](-c3ccccc3)c2c1` gave NALP3 yeast inh 50.9*, NALP3 confirm 51.0*, Casp1 ASC ctr 38.6 and NALP3 yeast rt 51.6*.
`Cc1cccc(Cn2cc(/C=C/[N+](=O)[O-])c3ccccc32)c1` gave NALP3 yeast inh 6.3, T cell HTS 265.8, NALP1 yeast inh 9.8 and Bfl-1 A1 inh 0.8.
Screening C=C(CC[C@@H](O)C(C)(C)O)[C@H]1CC[C@]2(C)[C@@H]1CCC1[C@@]3(C)CC[C@H](O)C(C)(C)C3CC[C@]12C (stereo not given in full) returned NALP3 yeast inh 58.2*, T cell HTS 429.3, Bfl-1 A1 inh 1.9, NALP3 confirm 49.7, Casp1 ASC ctr 46.1 and NALP3 yeast rt 33.2.
For Cc1cc(OC(C)C(=O)NCCCN2CCOCC2)ccc1Cl (stereo not given) the results were NALP3 yeast inh 16.0, T cell HTS 330.4, NALP1 yeast inh 8.1 and Bfl-1 A1 inh -0.4.
`O=C(/C=C\c1ccccc1)Oc1cccc2cccnc12` gave NALP3 yeast inh 52.9*, T cell HTS 354.4, NALP1 yeast inh -20.0, Bfl-1 A1 inh -0.3, NALP3 confirm 42.0, Casp1 ASC ctr 40.8 and NALP3 yeast rt 36.6.
CCOC(=O)c1ccc2c(c1)nc(COc1ccc(OC)cc1)n2CC was read as NALP3 yeast inh 60.6*, T cell HTS 438.9, NALP1 yeast inh -33.5, NALP3 confirm 61.3*, Casp1 ASC ctr 42.2 and NALP3 yeast rt 49.8.
Cc1ccc(C(=O)c2nocc2C(=O)c2cccs2)cc1 was read as NALP3 yeast inh 55.3*, T cell HTS 471.6, NALP1 yeast inh 24.7, Bfl-1 A1 inh 1.1, NALP3 confirm 60.2*, Casp1 ASC ctr 73.1* and NALP3 yeast rt 42.0.
`C[C@H](C[C@H](O)[C@H]1OC1(C)C)C1=C2C[C@H](O)C3[C@@]4(C)CCC(=O)C(C)(C)C4CC[C@]3(C)[C@@]2(C)CC1` (stereo not given in full) gave NALP3 yeast inh 17.2, T cell HTS 395.0 and Bfl-1 A1 inh -0.9.
For CC(NC(=O)c1ccccc1Br)c1ccc2c(c1)CCCC2 (stereo not given) the results were NALP3 yeast inh 56.8*, T cell HTS 302.6, NALP1 yeast inh 7.3, Bfl-1 A1 inh -0.1, NALP3 confirm 70.5*, Casp1 ASC ctr 52.2* and NALP3 yeast rt 30.8.
`CCn1c(-c2cc(-c3ccc(OC(C)C)cc3)nc3ccccc23)n[nH]c1=S` gave NALP3 yeast inh 54.3*, T cell HTS 374.0, NALP1 yeast inh -17.0, Bfl-1 A1 inh 0.1 and NALP3 confirm 37.1.
O=C1S/C(=C\c2ccc(O)c([N+](=O)[O-])c2)C(=O)N1Cc1cccc([N+](=O)[O-])c1 was read as NALP3 yeast inh 28.8, T cell HTS 237.5, NALP1 yeast inh -8.2 and Bfl-1 A1 inh -0.7.
For O=C(Nc1cccc(-n2cnnn2)c1)c1ccc(C(F)(F)F)cc1 the results were NALP3 yeast inh 10.5, T cell HTS 706.2 and Bfl-1 A1 inh -0.2.
O=C(CN1CCC(C(=O)c2ccc(Cl)cc2)CC1)NC1CCCC1 was read as NALP3 yeast inh 14.3, T cell HTS 422.7, NALP1 yeast inh -1.4 and Bfl-1 A1 inh 0.0.
Screening Cc1ccc2sc(N(CCCN(C)C)C(=O)CCS(=O)(=O)c3ccccc3)nc2c1C returned NALP3 yeast inh 53.5*, T cell HTS 366.8, NALP1 yeast inh 84.1*, Bfl-1 A1 inh -0.1, NALP3 confirm 76.6*, Casp1 ASC ctr 65.5* and NALP3 yeast rt 53.9*.
Screening O=C(c1ccccn1)c1conc1C(=O)c1ccc(Br)cc1 returned NALP3 yeast inh 69.1*, T cell HTS 185.8, NALP1 yeast inh 0.1, Bfl-1 A1 inh -0.4, NALP3 confirm 82.8*, Casp1 ASC ctr 84.0* and NALP3 yeast rt 60.2*.
For CS(=O)(=O)c1sc(C#N)c2c1C(=O)CC(c1ccccc1)C2 (stereo not given) the results were NALP3 yeast inh 51.0*, T cell HTS 224.2, NALP1 yeast inh -12.2, Bfl-1 A1 inh 56.6* and NALP3 confirm 38.8.
CC(=O)/C=C\c1cn(-c2ncc(C(F)(F)F)cc2Cl)c2ccccc12 was read as NALP3 yeast inh 10.3, T cell HTS 312.1, NALP1 yeast inh 39.9 and Bfl-1 A1 inh 0.6.
